The target in experiment [1] is Cannabinoid receptor 1 (Homo sapiens) (UniProt P21554). The experiment is described as follows: Inverse agonist activity at human CB1 receptor expressed in CHO cell membranes assessed as decrease in cellular response at 0.001 to 10 uM after 90 mins by [35S]-GTPgammaS binding based liquid scintillation spectrometric method relative to control. It is filed as functional. The arrangement: scale not given: the % may be the effect or the level left. The conditions noted are these: Cell membrane, dose 0.001-10 µM. The essentials: (§1)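 Compound alone, 1 nM to 10 µM (from 10.00 mM DMSO stocks; 0.1% DMSO per tube), incubated 90 min at 30 °C with hCB1-CHO membranes (50.0 µg protein/tube). Buffer: 50 mM Tris, 10 mM MgCl2, 100 mM NaCl, 0.2 mM EDTA, 1 mM DTT, pH 7.4, with [35S]GTPγS 0.1 nM and GDP 30 µM. Read by filtration and scintillation counting. Response expressed as % change from vehicle basal stimulation. Six independent experiments, each in duplicate.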
(GTPγS resists hydrolysis and so accumulates on activated G proteins.)

The target is the same in experiment [2]. The experiment is described as follows: Positive allosteric modulation of human CB1 receptor expressed in CHO cell membranes assessed as increase in binding [3H]CP55940 to the receptor after 60 mins by liquid scintillation spectrometric method. The settings on record: Cell membrane, filed as positive allosteric modulator, dose 1-10000 nM. The essentials:
(§2)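 Membranes from CHO cells stably expressing human CB1 (50.0 µg protein/tube) incubated 60 min at 37 °C with [3H]CP55940 0.700 nM and compound 1 nM to 10 µM (from 10.00 mM DMSO stocks; 0.1% DMSO). Ended with ice-cold Tris buffer and vacuum filtration, six washes. Filters oven-dried, then scintillation counted. Six independent experiments in duplicate; one-sample t-test against zero.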

The target is the same in experiment [3]. Nature of the experiment: Positive allosteric modulation of human CB1 receptor expressed in CHO cell membranes assessed as increase in binding [3H]CP55940 to the receptor up to 10 uM after 60 mins by liquid scintillation spectrometric method relative to control. The settings on record: Cell membrane, filed as positive allosteric modulator, dose microM <=10, time 60.0 min. The essentials:
as §2

Experiment [4] has the same target. Nature of the experiment: Negative allosteric modulation of human CB1 receptor expressed in CHO cell membranes assessed as decrease in CP55940-induced agonist activity at 1 uM after 90 mins by [35S]-GTPgammaS binding based liquid scintillation spectrometric method relative to control. The format is functional. The arrangement: scale not given: the % may be the effect or the level left. The settings on record: Cell membrane. The essentials: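 Test compound held fixed at 1 µM (from 10.00 mM DMSO stock) against CP55940 0.1 nM to 1 µM. Incubated with hCB1-CHO membranes (50.0 µg protein/tube, 0.1% DMSO) for 90 min at 30 °C, with [35S]GTPγS 0.1 nM and GDP 30 µM in Tris/MgCl2/NaCl/EDTA/DTT buffer, pH 7.4. Bound label filtered and counted. Data taken as % change over vehicle basal; mean of six experiments in duplicate.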

The target is the same in experiment [5]. The experiment is described as follows: Inverse agonist activity at human CB1 receptor expressed in CHO cell membranes assessed as decrease in cellular response up to 10 uM after 90 mins by [35S]-GTPgammaS binding based liquid scintillation spectrometric method. The settings on record: Cell membrane, dose microM <=10, time 90.0 min. It is filed as functional. The essentials:
as §1

For experiment [6] the target is unchanged. The experiment is described as follows: Inverse agonist activity at human CB1 receptor expressed in CHO cell membranes assessed as decrease in cellular response >1 uM after 90 mins by [35S]-GTPgammaS binding based liquid scintillation spectrometric method. The settings on record: Cell membrane, dose microM >1, time 90.0 min. The arrangement: scale not given: the % may be the effect or the level left. The format is functional. The essentials: as §1

The target is the same in experiment [7]. The experiment is described as follows: Inverse agonist activity at human CB1 receptor expressed in CHO cell membranes assessed as decrease in cellular response up to 1 uM after 90 mins by [35S]-GTPgammaS binding based liquid scintillation spectrometric method. It is filed as functional. The conditions noted are these: Cell membrane, dose microM <=1, time 90.0 min. The essentials:
as §1

Experiment [8] has the same target. The experiment is described as follows: Positive allosteric modulation of human CB1 receptor expressed in CHO cell membranes assessed as increase in binding [3H]CP55940 to the receptor at 1 uM after 60 mins by liquid scintillation spectrometric method relative to control. The conditions noted are these: Cell membrane. The essentials:
as §2

Experiment [9] deals with Cannabinoid receptor 2 (Homo sapiens) (UniProt P34972). Nature of the experiment: Binding affinity to human CB2 receptor expressed in CHO cell membranes assessed as displacement of [3H]CP55940 from the receptor > 1 uM after 60 mins by liquid scintillation spectrometric method. The conditions noted are these: Cell membrane, dose microM >1, time 60.0 min. (In general: In a radioligand displacement assay an active substance lowers the binding of a labelled ligand.)

Experiment [10] addresses Cannabinoid receptor 1 (Homo sapiens) (UniProt P21554). The experiment is described as follows: Negative allosteric modulation of human CB1 receptor expressed in CHO cell membranes assessed as decrease in CP55940-induced agonist activity at 100 nM after 90 mins by [35S]-GTPgammaS binding based liquid scintillation spectrometric method. It is filed as functional. The settings on record: Cell membrane, filed as negative allosteric modulator.

The target in experiment [11] is Cannabinoid receptor 2 (Homo sapiens) (UniProt P34972). The experiment is described as follows: Positive allosteric modulation of human CB2 receptor expressed in CHO cell membranes assessed as increase in binding [3H]CP55940 to the receptor at 0.001 to 10 uM after 60 mins by liquid scintillation spectrometric method. The conditions noted are these: Cell membrane, dose 0.001-10 µM. The essentials: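 Human CB2 stably expressed in CHO cells; membranes at 50.0 µg protein/tube with [3H]CP55940 0.700 nM and compound 1 nM to 10 µM (0.1% DMSO). Incubated 60 min at 37 °C, then filtered under vacuum with ice-cold Tris buffer and scintillation counted. Six independent experiments, each in duplicate.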

Experiment [12] concerns the target Cannabinoid receptor 1 (Homo sapiens) (UniProt P21554). The experiment is described as follows: Positive allosteric modulation of human CB1 receptor expressed in CHO cell membranes assessed as increase in binding [3H]CP55940 to the receptor at 10 uM after 60 mins by liquid scintillation spectrometric method relative to control. The settings on record: Cell membrane. The essentials:
as §2

The source made the active and inactive calls. The rule behind the calls is not given here.

This is an account of results in ChEMBL document CHEMBL4706514, “PSNCBAM-1 analogs: Structural evolutions and allosteric properties at cannabinoid CB1 receptor” (Eur J Med Chem, 2020).

Chain of Cannabinoid receptor 1 (Homo sapiens) (P21554 whole entry): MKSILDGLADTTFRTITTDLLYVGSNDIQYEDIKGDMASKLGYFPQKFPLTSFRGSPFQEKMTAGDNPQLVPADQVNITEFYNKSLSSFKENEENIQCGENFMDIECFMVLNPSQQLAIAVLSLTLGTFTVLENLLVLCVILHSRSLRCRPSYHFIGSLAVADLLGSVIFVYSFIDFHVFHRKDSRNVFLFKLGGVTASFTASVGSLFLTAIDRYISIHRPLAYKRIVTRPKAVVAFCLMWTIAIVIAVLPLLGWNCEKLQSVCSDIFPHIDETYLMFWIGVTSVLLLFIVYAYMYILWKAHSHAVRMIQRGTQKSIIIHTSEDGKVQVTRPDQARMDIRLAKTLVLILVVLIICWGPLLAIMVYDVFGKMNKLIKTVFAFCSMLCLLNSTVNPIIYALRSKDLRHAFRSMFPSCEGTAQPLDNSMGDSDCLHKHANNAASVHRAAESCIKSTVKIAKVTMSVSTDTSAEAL
Chain of Cannabinoid receptor 2 (Homo sapiens) (P34972 whole entry): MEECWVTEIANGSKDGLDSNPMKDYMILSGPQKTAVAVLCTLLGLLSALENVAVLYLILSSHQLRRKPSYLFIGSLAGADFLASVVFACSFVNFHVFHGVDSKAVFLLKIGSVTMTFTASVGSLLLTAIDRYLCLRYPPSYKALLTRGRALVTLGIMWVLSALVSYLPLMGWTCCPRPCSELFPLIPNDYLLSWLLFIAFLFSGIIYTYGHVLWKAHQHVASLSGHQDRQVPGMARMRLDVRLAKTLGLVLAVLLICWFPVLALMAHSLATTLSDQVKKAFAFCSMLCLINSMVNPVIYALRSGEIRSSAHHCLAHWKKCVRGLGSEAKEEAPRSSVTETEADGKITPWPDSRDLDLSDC

With `O=C(Nc1ccc(Cl)cc1)Nc1cccc(Nc2ccccn2)c1`, the results for the Activity in [1], in [2] and in experiment [3] were 30%, “Dose-dependent effect” and 170%, respectively.

As for `O=C(Nc1ccc(Cl)cc1)Nc1cccc(Nc2cccc(N3CCCCC3)n2)n1`, the figures for the Activity entry in experiment [2] and in experiment [3] were “Dose-dependent effect” and 50%, respectively. In addition, the outcome in [4] and in [5] was inactive.

For the compound `O=C(Nc1ccc(F)cc1)Nc1cccc(-c2cccc(N3CCCC3)c2)c1`, the Activity was 45% in experiment [1] (filed as inverse agonist), “Dose-dependent effect” in [2] and 70% in experiment [3].

As for `O=C(Nc1ccc(Cl)cc1)Nc1cccc(-c2cccc(N3CCCCC3)c2)c1`, the Activity in experiment [6] came to 30%; in experiment [8], 40%; in experiment [4], 30%. The outcome in experiment [7] was inactive. In experiment [9], the Displacement result was “Active”.

`O=C(Nc1ccc(Cl)cc1)Nc1cccc(Nc2cccc(N3CCCC3)n2)n1`: the Activity entry in experiment [2] was “Dose-dependent effect”; in experiment [3], 60%. Also, the outcome in experiment [4] and in [5] was inactive.

As for `O=C(Nc1ccc(Cl)cc1)Nc1cccc(Nc2ccccc2)c1`, the Activity in [1] is 30%; in [2], “Dose-dependent effect”; in experiment [3], 90%.

In the case of `O=C(Nc1ccc(Cl)cc1)Nc1cccc(Nc2ccc(F)cc2)c1`, the Activity in experiment [6] is 35%; in experiment [2], “Dose-dependent effect”; in experiment [4], 30%; in experiment [3], 90%. In addition, the outcome in experiment [10] was Active. For the same compound, the result in [7] and in experiment [11] was inactive.

On to `O=C(CCc1ccc(Cl)cc1)Nc1cccc(-c2cccc(N3CCCC3)c2)c1`, for which the outcome in experiment [12] was inactive.
